# Test results from ChEMBL document CHEMBL4725369, “Multicomponent Synthesis, Binding Mode, and Structure-Activity Relationship of Selective Histone Deacetylase 6 (HDAC6) Inhibitors with Bifurcated Capping Groups” (J Med Chem, 2020).
# Activity calls are given as the source filed them. The rule behind the calls is not given here.
# How the values were obtained:
# [1] = target: T1, Protein deacetylase HDAC6 (Homo sapiens, UniProt Q9UBN7); test: Inhibition of human recombinant HDAC6 using ZMAL (Z-Lys(Ac)-AMC) fluorogenic substrate incubated for 90 mins by fluorescence based assay
# T1 sequence (Q9UBN7 whole entry): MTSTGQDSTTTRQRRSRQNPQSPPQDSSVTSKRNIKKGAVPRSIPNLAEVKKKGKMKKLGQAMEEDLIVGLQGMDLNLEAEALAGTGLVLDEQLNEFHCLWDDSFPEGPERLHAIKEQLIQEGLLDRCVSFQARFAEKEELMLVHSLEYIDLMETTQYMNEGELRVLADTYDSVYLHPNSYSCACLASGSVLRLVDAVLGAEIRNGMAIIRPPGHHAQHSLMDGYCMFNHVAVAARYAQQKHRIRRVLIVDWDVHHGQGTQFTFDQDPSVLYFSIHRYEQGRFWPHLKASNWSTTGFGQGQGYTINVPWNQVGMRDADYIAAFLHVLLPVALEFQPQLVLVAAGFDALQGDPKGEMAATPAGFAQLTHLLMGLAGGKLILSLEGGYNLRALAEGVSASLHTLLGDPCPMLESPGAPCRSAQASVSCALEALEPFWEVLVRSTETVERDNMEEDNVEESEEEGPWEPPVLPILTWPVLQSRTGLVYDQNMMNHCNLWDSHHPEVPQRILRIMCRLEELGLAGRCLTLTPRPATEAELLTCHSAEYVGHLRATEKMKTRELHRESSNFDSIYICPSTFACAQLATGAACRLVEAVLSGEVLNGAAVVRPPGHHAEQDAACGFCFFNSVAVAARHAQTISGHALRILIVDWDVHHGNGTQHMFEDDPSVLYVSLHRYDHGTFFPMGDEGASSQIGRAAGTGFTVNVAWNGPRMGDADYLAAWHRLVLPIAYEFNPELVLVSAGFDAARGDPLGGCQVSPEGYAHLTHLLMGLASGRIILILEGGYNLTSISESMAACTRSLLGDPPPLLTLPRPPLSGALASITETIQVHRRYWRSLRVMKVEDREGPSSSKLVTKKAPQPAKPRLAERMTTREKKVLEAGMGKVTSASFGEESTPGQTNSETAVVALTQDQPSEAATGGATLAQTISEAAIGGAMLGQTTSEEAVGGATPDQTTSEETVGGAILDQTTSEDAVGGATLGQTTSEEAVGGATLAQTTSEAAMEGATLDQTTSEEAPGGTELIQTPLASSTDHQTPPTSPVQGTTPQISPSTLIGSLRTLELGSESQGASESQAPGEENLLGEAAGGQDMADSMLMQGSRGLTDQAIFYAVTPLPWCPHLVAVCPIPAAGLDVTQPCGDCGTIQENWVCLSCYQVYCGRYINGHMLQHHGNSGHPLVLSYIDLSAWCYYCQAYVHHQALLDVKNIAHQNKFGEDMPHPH
# [2] = target: Histone deacetylase 1 (Homo sapiens, UniProt Q13547); test: Inhibition of human recombinant HDAC1 using ZMAL (Z-Lys(Ac)-AMC) fluorogenic substrate incubated for 90 mins by fluorescence based assay
# Chain of Histone deacetylase 1 (Q13547 whole entry): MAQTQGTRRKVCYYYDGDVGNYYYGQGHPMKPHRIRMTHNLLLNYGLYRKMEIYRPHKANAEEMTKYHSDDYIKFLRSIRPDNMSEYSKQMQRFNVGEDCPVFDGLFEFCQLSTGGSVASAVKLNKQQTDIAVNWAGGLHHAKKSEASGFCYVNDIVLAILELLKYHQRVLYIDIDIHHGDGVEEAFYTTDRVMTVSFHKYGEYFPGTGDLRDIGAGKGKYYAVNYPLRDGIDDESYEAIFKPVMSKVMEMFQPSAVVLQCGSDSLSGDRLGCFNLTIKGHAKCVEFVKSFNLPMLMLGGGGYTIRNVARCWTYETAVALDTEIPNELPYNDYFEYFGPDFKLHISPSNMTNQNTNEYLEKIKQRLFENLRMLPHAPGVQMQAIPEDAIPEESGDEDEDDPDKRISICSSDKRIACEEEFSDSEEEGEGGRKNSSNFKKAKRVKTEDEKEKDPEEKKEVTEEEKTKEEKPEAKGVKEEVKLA
# [3] = system: CCRF-HSB-2; test: Cytotoxicity in human CCRF-HSB-2 cells assessed as reduction in cell viability incubated for 72 hrs by cell-Titer-Glo luminescent cell viability assay; format: cell-based; conditions: CCRF-HSB-2, 72 h
# Method in brief: (§1)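 Leukaemia lines kept in RPMI 1640 with 20% FCS (SUP-B15 in McCoy's 5A with 20% FCS). Compound dispensed digitally at increasing concentrations from 1 μM to 50 μM. Viability read by CellTiter-Glo luminescence after 72 h. Raw data were normalized to controls and IC50 was fitted by sigmoid nonlinear regression.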
# [4] = system: CCRF-HSB-2; test: Potentiation of epirubicin-induced cytotoxicity in human CCRF-HSB-2 cells assessed as reduction in cell viability at 2.5 to 5 uM incubated for 72 hrs in presence of 10 nM epirubicin1 by cell-Titer-Glo luminescent cell viability assay; format: functional, cell-based; conditions: dose microM 2.5-5, time 72.0 hrs
# Method in brief: (§2)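 HSB-2 cells in RPMI 1640 with 20% FCS on a semi-automated combination platform. Test compound was fixed at 2.5 or 5 μM, alone or with chemotherapeutics and glucocorticoids dispensed at 10 nM-25 μM. Viability read by CellTiter-Glo luminescence after 72 h.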
# [5] = system: CCRF-HSB-2; test: Potentiation of […]-induced cytotoxicity in human CCRF-HSB-2 cells assessed as reduction in cell viability at 2.5 to 5 uM incubated for 72 hrs in presence of 10 nM daunorubicin by cell-Titer-Glo luminescent cell viability assay; format: functional, cell-based; conditions: dose microM 2.5-5, time 72.0 hrs; method in brief: as §2
# [6] = system: CCRF-HSB-2; test: Cytotoxicity in human CCRF-HSB-2 cells assessed as reduction in cell viability at 2.5 to 5 uM incubated for 72 hrs by cell-Titer-Glo luminescent cell viability assay; format: cell-based; conditions: ccrf-hsb-2, 72 h, dose 2.5-5 µM; method in brief: as §2
# [7] = target: T2, Protein deacetylase HDAC6 (Homo sapiens) (UniProt Q9UBN7); test: Inhibition of HDAC6 in human HL60 cells assessed as induction of alpha-tubulin acetylation at 2.5 to 5 uM incubated for 24 hrs by immunoblot analysis; format: cell-based; conditions: HL-60, dose microM 2.5-5, time […]
# T2 sequence (whole entry): T1 sequence (Q9UBN7 whole entry)
# [8] = system: HL-60; test: Induction of apoptosis in human HL-60 cells at 2.5 to 5 uM incubated for 24 hrs by Annexin V and PI staining based FACS analysis; format: cell-based; conditions: hl-60, 24 h, dose 2.5-5 µM
# Method in brief: (§3)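 HL60 cells in RPMI 1640 with 10% FCS at 37°C, 5% CO2. Cells were exposed to test compound at 2.5 or 5 μM, alone or combined with bortezomib, for 24 h. Annexin V/propidium iodide staining was read by FACS; n=3, with paired two-tailed Student's t-test.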
# [9] = target: Histone deacetylase 3 (Homo sapiens, UniProt O15379); test: Inhibition of human recombinant HDAC3 using ZMAL (Z-Lys(Ac)-AMC) fluorogenic substrate incubated for 90 mins by fluorescence based assay
# Chain of Histone deacetylase 3 (O15379 whole entry): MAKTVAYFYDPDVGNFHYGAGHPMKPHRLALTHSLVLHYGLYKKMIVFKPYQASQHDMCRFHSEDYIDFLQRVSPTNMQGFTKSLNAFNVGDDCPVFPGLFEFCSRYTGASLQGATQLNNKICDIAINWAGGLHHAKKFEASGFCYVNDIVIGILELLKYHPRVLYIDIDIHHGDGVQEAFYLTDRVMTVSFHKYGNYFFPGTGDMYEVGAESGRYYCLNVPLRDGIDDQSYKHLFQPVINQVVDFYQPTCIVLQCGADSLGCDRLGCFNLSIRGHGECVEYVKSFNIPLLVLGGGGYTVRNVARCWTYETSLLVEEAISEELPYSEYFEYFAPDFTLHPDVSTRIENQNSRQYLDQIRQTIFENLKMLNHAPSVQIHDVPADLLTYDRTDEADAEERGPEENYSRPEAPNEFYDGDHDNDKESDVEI
# Method in brief: (§4)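 Enzyme was incubated with compound and ZMAL substrate (21.43 μM stock in assay buffer) for 90 min at 37 °C. Trypsin development followed for 30 min at 37 °C, then fluorescence at ex 355/em 460 nm. Duplicates, at least two independent experiments.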
# [10] = system: SUP-B15; test: Cytotoxicity in human SUP-B15 cells assessed as reduction in cell viability incubated for 72 hrs by cell-Titer-Glo luminescent cell viability assay; format: cell-based; conditions: SUP-B15, 72 h; method in brief: as §1
# [11] = system: K562; test: Cytotoxicity in human K562 cells assessed as reduction in cell viability incubated for 72 hrs by cell-Titer-Glo luminescent cell viability assay; format: cell-based; conditions: K562, 72 h
# Method in brief: (§5)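 Cells were exposed in 384-well format to a digitally dispensed concentration series of 1–50 μM. Viability was read by CellTiter-Glo luminescence after 72 h. Data were normalized to controls, and IC50 came from nonlinear regression of a sigmoid dose curve. K562 was maintained in RPMI 1640 with 10% FCS at 37 °C and 5% CO2. MOLT-4 was maintained in RPMI 1640 with 20% FCS.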
# [12] = Intrinsic clearance in mouse liver microsomes; format: ADME, Microsome
# [13] = target: Histone deacetylase 2 (Homo sapiens, UniProt Q92769); test: Inhibition of human recombinant HDAC2 using ZMAL (Z-Lys(Ac)-AMC) fluorogenic substrate incubated for 90 mins by fluorescence based assay; method in brief: as §4
# Chain of Histone deacetylase 2 (Q92769 whole entry): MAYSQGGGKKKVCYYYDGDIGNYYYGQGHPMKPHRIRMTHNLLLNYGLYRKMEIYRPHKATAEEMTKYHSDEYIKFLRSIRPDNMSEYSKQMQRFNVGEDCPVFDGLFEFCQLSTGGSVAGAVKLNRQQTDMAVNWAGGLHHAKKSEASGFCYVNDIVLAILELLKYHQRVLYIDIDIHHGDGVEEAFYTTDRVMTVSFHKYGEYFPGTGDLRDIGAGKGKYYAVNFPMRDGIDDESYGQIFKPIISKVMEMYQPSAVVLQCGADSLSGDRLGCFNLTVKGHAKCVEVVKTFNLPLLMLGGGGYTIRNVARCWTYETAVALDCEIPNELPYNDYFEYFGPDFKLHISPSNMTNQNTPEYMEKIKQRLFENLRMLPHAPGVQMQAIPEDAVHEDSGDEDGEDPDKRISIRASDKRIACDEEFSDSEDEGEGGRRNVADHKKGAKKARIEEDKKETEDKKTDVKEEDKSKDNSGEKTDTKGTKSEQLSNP
# [14] = system: MOLT-4; test: Cytotoxicity in human MOLT-4 cells assessed as reduction in cell viability incubated for 72 hrs by cell-Titer-Glo luminescent cell viability assay; format: cell-based; conditions: MOLT-4, 72 h; method in brief: as §5
# [15] = target: Class 1 histone deacetylase (Homo sapiens) (UniProt Q13547+O15379+Q92769+Q9BY41); test: Inhibition of class-1 HDAC in human HL60 cells assessed as induction of histone H3 acetylation at 2.5 to 5 uM incubated for 24 hrs by immunoblot analysis; format: cell-based; conditions: HL-60, dose microM 2.5-5, time […]
# [16] = system: Jurkat; test: Cytotoxicity in human Jurkat cells assessed as reduction in cell viability incubated for 72 hrs by cell-Titer-Glo luminescent cell viability assay; format: cell-based; method in brief: as §1
# [17] = target: Histone deacetylase 4 (Homo sapiens, UniProt P56524); test: Inhibition of human recombinant HDAC4 using Boc-Lys-(epsilon-Tfa)-AMC fluorogenic substrate incubated for 90 mins by fluorescence based assay
# Chain of Histone deacetylase 4 (P56524 whole entry): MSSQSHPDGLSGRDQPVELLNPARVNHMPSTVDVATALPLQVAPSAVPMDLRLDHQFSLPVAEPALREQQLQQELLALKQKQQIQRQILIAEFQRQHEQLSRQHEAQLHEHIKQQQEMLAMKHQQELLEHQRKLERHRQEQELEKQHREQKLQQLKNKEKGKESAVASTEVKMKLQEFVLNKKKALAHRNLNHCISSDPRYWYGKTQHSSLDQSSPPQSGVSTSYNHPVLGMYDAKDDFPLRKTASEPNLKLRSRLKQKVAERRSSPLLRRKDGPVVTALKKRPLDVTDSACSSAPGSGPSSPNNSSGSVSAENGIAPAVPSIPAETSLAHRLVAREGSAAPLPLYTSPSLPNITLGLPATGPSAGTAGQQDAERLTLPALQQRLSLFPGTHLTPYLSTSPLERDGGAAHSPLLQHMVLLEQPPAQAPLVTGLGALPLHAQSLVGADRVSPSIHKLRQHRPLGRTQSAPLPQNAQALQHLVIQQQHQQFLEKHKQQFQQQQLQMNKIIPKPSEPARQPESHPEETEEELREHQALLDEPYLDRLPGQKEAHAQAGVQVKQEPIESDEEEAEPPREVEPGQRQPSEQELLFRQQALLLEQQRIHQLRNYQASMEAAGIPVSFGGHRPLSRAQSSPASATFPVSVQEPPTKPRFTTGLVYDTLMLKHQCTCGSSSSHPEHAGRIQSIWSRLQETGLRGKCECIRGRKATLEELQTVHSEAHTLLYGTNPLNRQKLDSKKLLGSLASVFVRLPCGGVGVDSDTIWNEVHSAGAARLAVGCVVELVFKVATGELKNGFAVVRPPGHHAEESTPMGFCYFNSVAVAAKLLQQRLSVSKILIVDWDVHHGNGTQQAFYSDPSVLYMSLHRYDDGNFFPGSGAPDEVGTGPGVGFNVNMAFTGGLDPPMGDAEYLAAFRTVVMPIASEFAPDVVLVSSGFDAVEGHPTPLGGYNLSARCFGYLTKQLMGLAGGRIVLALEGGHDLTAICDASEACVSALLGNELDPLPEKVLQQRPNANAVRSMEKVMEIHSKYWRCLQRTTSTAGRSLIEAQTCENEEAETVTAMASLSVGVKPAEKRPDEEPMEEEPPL
# Method in brief: (§6)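 Human recombinant HDAC4 or HDAC8, 20 ng per well, in Tris-HCl pH 8.0 buffer with 1 mg/mL BSA. Enzyme was preincubated 5 min with inhibitor, then started with Boc-Lys(ε-Tfa)-AMC, 100 μM for HDAC4 or 60 μM for HDAC8. […] Fluorescence ex 355/em 460 nm was read 15 min later.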
# [18] = system: TALL-1; test: Cytotoxicity in human TALL-1 cells assessed as reduction in cell viability incubated for 72 hrs by cell-Titer-Glo luminescent cell viability assay; format: cell-based; conditions: TALL-1, 72 h; method in brief: as §1
# [19] = system: HL-60; test: Potentiation of bortezomib-induced apoptosis in human HL-60 cells assessed as increase in number of late apoptotic/dead cells at 2.5 to 5 uM incubated for 24 hrs in presence of 0.6 to 1.2 nM bortezomib- by Annexin V and PI staining based FACS analysis; format: functional, cell-based; conditions: dose microM 2.5-5, time […]; method in brief: as §3
# [20] = Intrinsic clearance in human liver microsomes; format: ADME, Microsome
# [21] = target: T3, Histone deacetylase 8 (Homo sapiens, UniProt Q9BY41); test: Inhibition of human recombinant HDAC8 using Boc-Lys-(epsilon-Tfa)-AMC fluorogenic substrate incubated for 90 mins by fluorescence based assay; method in brief: as §6
# T3 sequence (Q9BY41 whole entry): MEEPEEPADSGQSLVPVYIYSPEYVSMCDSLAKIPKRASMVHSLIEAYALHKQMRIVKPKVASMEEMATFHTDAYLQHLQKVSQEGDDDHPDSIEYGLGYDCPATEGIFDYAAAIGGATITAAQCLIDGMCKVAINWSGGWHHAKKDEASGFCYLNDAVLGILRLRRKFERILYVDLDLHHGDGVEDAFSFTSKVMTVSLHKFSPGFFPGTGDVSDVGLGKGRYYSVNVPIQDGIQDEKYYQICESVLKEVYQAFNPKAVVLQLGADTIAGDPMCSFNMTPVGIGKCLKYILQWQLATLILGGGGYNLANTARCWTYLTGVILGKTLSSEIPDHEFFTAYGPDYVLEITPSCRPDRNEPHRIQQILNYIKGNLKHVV
SMILES,IC50 [1] [nM],IC50 [2] [nM],further results
CC(C)c1ccc(C(=O)N(Cc2ccc(C(=O)NO)cc2)Cc2nnnn2Cc2ccccc2)cc1,320,1780,–
O=C(NO)c1ccc(CNCc2nnnn2C2CCCCC2)cc1,120,2060,–
CC(C)(C)n1nnnc1CNCc1ccc(C(=O)NO)cc1,330,8240,–
O=C(NO)c1ccc(CNC(c2ccccc2)c2nnnn2Cc2ccccc2)cc1 (stereo not drawn),100,3370,–
Cc1ccccc1C(=O)N(Cc1ccc(C(=O)NO)cc1)Cc1nnnn1C1CCCCC1,60,3030,–
O=C(NO)c1ccc(CN(Cc2nnnn2Cc2ccccc2)C(=O)c2ccccc2)cc1,30,1240,–
O=C(NO)c1ccc(CNCc2nnnn2Cc2ccccc2)cc1,100,2450,–
O=C(NO)c1ccc(CNC(c2ccccc2)c2nnnn2C2CCCCC2)cc1 (stereo not drawn),120,4060,–
CCCCC(NCc1ccc(C(=O)NO)cc1)c1nnnn1Cc1ccccc1 (stereo not drawn),120,2010,–
O=C(NO)c1ccc(CN(Cc2nnnn2C2CCCCC2)C(=O)c2ccccc2)cc1,70,2370,–
O=C(NO)c1ccc(CN(Cc2nnnn2Cc2ccccc2)C(=O)c2ccccc2C(F)(F)F)cc1,30,5180,IC50 [3]: 51800 nM; Activity [4]: Active; Activity [5]: Active; Activity [6]: Non-Toxic; inhibition [7]: Active; Activity [8]: Non-Toxic; IC50 [9]: 8480 nM; IC50 [10]: 22500 nM; IC50 [11]: 41600 nM; CLint [12]: 26 µL/min/mg; IC50 [13]: 2260 nM; IC50 [14]: 42400 nM; inhibition [15]: inactive; IC50 [16]: 32100 nM; IC50 [17]: 55400 nM; IC50 [18]: 49400 nM; Activity [19]: Active; CLint [20]: 30 µL/min/mg; IC50 [21]: 14700 nM
Cc1cc(C)cc(C(=O)N(Cc2ccc(C(=O)NO)cc2)Cc2nnnn2Cc2ccccc2)c1,80,900,–
